# Source: PubChem BioAssay
# In the library only some 2.1% were active in any assay of this set; here they are far more common.
# Cneo AK release = Cryptococcus neoformans cell lysis inducers, primary screen, AK release luminescence, single concentration; C. neoformans lysis, adenylate kinase release luminescence, 4 h; normalised: neutral wells 0, clomiphene wells 100; lysis activity, % at 15 µM; actives 0.2% (n = 360,000); AID 651654, 2012;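 active means mean lysis activity across replicates of at least 80%, whatever share of replicates individually reach that level; inactive means mean lysis activity below 80%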
#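 Test system: log-phase Cryptococcus neoformans yeast cells. Input: 5 × 10^6 yeast cells/mL. Medium: fresh YPD growth medium. Doses: single dose. Incubation: static 4 h at 37 °C with compound, 1 h detection. Measured by: luminescent adenylate kinase detection reagent. Read-out: signal increase indicating cell lysis. Benchmarks: Clomiphene.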
# XiGFP reactiv = activators of inactive X chromosome reactivation, primary screen, imaging, XiGFP fibroblasts, GFP high-content imaging, set 2. XiGFP mouse fibroblasts, % GFP-positive cells imaging, 3 d; cells co-treated with 5-aza-dC sensitizer; scaled so ellipticine positive control = 100%. activation, % at 7.58 µM. actives 0.055% (n = 360,000). AID 743238, 2013;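 active means mean normalized replicate activation at least 10% and every replicate at or above 10%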;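 further: 0% = median of on-plate neutral control wells and 100% = ellipticine 6 µM median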
#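 material = 68-5-11 XiGFP fibroblast line | medium = DMEM plus 5-aza-dC sensitizer | schedule = 3 days compound exposure | benchmarks = positive control ellipticine, 6 µM final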
# C2C12 statin = suppressors of statin myotoxicity in C2C12 myotubes, primary screen, cell-based, single point, plate reader. C2C12 myotubes + simvastatin, ATP luminescence, 48 h; scaled: DMSO 0, geranylgeraniol control 100. rescue of ATP level, % at 7.49 µM. actives 0.78% (n = 330,000). AID 602340, 2012;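 active means mean ATP rescue above about 67%, or every replicate alone reaching that limit, limit read from the data, passing the limit was not always enough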;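 further: myotubes were challenged with 10 µM simvastatin during compound exposure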
# DENV2 CPE rescue = inhibitors of DENV2 cytopathic effect, primary screen, cell-based, plate reader, single concentration | DENV2-infected cells, cytopathic effect rescue | CPE inhibition, % at 9.99 µM | actives 1.7% (n = 350,000); in the data active means CPE inhibition above about 20%, passing the limit was not always enough; tested in BHK-21 cells;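 further: 0% = median of neutral control wells and 100% = median of positive control wells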
# * marks the source's active call; other numbers are inactive results; · = no result given.
SMILES,Cneo AK release,XiGFP reactiv,C2C12 statin,DENV2 CPE rescue
COCCNc1nnc(SCC(=O)N(C)c2c(N)n(Cc3ccccc3)c(=O)[nH]c2=O)s1,-1.1,0.0,-2.4,-1.3
COc1ccc2c3c(n(C)c2c1)[C@H](CO)N(Cc1ccncc1)CC31CN(C(=O)C2CC2)C1,·,0.2,·,1.2
CNC(=S)NNC(=O)c1ccc2c(c1)OCO2,·,0.0,·,2.3
CCC(C)N(C)Cc1cccc(C2(O)CCN(S(=O)(=O)c3ccc(F)cc3)CC2)c1 (stereo unspecified),0.9,·,122.7*,·
Cc1ccc(SCC(=O)OC(C)C(=O)NCc2ccccc2)cc1 (stereo unspecified),0.6,0.0,3.4,64.4*
CSc1nncn1/N=C/c1ccc2c(c1)OCO2,0.7,·,106.4*,·
CC(O)CNc1nc2ccccc2n1-c1ncnc2sc3c(c12)CCC3 (stereo unspecified),-2.1,·,114.0*,·
COc1cccc(-c2cnc3c(c2)C(=O)N([C@H](C)CO)C[C@H](C)[C@H](CN(C)Cc2cccc(C)c2)O3)c1,0.1,-0.6,116.8*,-7.9
C[C@H](CO)N1C[C@H](C)[C@@H](CN(C)S(C)(=O)=O)Oc2ccc(NC(=O)CCCCCC(=O)Nc3ccccc3N)cc2C1=O,·,0.0,·,4.6
CCCN(C)C[C@@H]1Oc2cc(C#CCC(C)C)ccc2S(=O)(=O)N([C@@H](C)CO)C[C@@H]1C,5.8,-0.5,-25.7,-7.9
CC(C)NC(=O)N(C)C[C@H]1Oc2c(NC(=O)C3CCCCC3)cccc2C(=O)N([C@H](C)CO)C[C@H]1C,114.4*,-0.1,-14.6,8.6
CC(=O)N(C)C[C@H]1Oc2cc(-c3ccccc3)ccc2S(=O)(=O)N([C@@H](C)CO)C[C@@H]1C,1.9,-1.2,8.0,33.4*
CC(C)(O)C#Cc1cccc(-c2nc(C(=O)N3CCN(Cc4ccccc4)CC3)cc3c2[C@@H](CCO)N(S(=O)C(C)(C)C)C3)c1 (stereo partly specified),-4.7,0.2,·,-3.2
N#C[C@H]1[C@H](c2ccccc2-c2ccccc2F)[C@@H](CO)N1C(=O)C1CC1,·,0.1,·,21.5*
Cc1ccc(S(=O)(=O)N(CC(=O)NCc2ccco2)Cc2ccccc2F)cc1,0.0,·,66.7*,·
CC1(C#N)c2ccccc2C(Br)=CN1C(=O)c1ccccc1 (stereo unspecified),0.2,0.1,-0.7,30.9*
COCCN1C(=O)c2ccc(C(=O)Nc3cccnc3)cc2C1=O,0.4,0.0,3.2,5.0
O=C(NC[C@H]1N[C@@H](CO)[C@H]1c1ccc(-c2ccccc2)cc1)c1ccccc1F,1.5,0.5,-36.3,8.2
CN1C(=O)c2cc(NS(C)(=O)=O)ccc2OC[C@@H]2O[C@@H](CC(=O)O)CC[C@H]21,83.1*,0.3,-92.5,-11.5
N#Cc1sc2nc3c(c(-c4ccco4)c2c1N)CCCC3,1.1,·,97.6*,·
O=C(CN(C(=O)CCC(=O)Nc1ccccn1)c1ccc2c(c1)OCCO2)NCCc1ccccc1,-0.3,·,99.7*,·
COc1ccc(C2=NOC(C(=O)NCc3cccs3)C2)cc1 (stereo unspecified),-6.2,·,96.7*,·
COc1ccc(NC(=O)Nc2ccc3c(c2)C(=O)N([C@H](C)CO)C[C@@H](C)[C@@H](CN(C)S(=O)(=O)c2ccc(Cl)cc2)OCCCC[C@H](C)O3)cc1,96.3*,0.0,·,40.0*
Brc1ccc(-c2noc(CCc3ccccc3)n2)o1,-1.1,0.2,3.4,56.2*
C[C@H]1CN([C@@H](C)CO)C(=O)c2cc(-c3ccncc3)cnc2O[C@@H]1CN(C)Cc1ccc(F)cc1,-0.3,1.9,-0.1,-4.3
O=C(NCC1CC1)[C@@H]1[C@@H](CO)[C@@H]2Cn3c(ccc(-c4cccc(F)c4)c3=O)[C@@H]2N1CC1CCOCC1,-0.2,0.0,-3.7,-6.1
CC(=O)N1[C@H](C(=O)N(C)C)[C@@H](CO)[C@@H]2Cn3c(ccc(-c4ccc(F)cc4)c3=O)[C@@H]21,-2.3,0.6,26.0,13.0
C/C=C/c1ccc([C@H]2[C@@H](CO)N(C(=O)CC3CC3)C23CN(S(C)(=O)=O)C3)cc1,·,-0.1,·,1.9
COc1cc(CCCN2CCNC[C@H]2Cc2ccc(O)cc2)cc(OC)c1OC,-0.4,0.0,1.3,2.5
